Screening results from PubChem BioAssay.
An excerpt weighted towards active compounds, which were near 2.2% of everything screened.
DYRK1A inh: Dyrk1A (rat) kinase inhibition | ADP-Glo luminescence, NFATc1 peptide | inhibition, % at 12.5 µM | Q63470 | 0.43% of 310,000 active; in the data active = inhibition above about 50%;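 also: plate controls were vehicle with enzyme for no effect and no enzyme for full effect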
Rtt109 HAT inh: inhibitors of Candida albicans Rtt109/Vps75 histone acetyltransferase; inhibition, % at 34.9 µM; 0.16% of 330,000 active; AID 540336; Q5AAJ8; purified Rtt109/Vps75, ThioGlo CoA-SH fluorescence, 4 h;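 active = inhibition of at least 50% in every replicate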
CAL PDZ FP-1: CAL PDZ (human) peptide binding inhibition; Q9HD26; inhibition, % at 24.9 µM; 0.92% of 300,000 active; purified CAL PDZ, TMR-peptide fluorescence polarization, 1 h; AID 602252;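 active = mean inhibition of at least 30% with at least half of replicates also reaching 30%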;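 also: 0% = DMSO neutral control and 100% = excess unlabeled competitor peptide PRC23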
CDK5 p35 inh: blocks human CDK5/p35 kinase activity | Q00535+Q15078 | Recombinant CDK5/p35, ADP-Glo luminescence, 60 min | inhibition, % at 10 µM | 0.01% of 330,000 active | AID 488839;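 active = highest replicate inhibition of at least 50% and at least 75% of replicates reaching 50%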;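 also: plate controls were DMSO neutral control for no effect and GW8510 at 10 µM for full effect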
Target sequence (Q00535 whole entry, looked up): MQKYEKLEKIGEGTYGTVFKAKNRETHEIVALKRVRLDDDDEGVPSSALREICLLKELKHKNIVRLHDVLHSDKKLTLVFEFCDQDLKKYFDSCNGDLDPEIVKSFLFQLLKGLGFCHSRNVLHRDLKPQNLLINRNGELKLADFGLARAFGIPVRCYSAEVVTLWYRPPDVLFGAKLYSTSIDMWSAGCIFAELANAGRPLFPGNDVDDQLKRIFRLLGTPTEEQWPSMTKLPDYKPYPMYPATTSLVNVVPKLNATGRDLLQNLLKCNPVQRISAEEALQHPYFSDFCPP
Target sequence (Q15078 whole entry, looked up): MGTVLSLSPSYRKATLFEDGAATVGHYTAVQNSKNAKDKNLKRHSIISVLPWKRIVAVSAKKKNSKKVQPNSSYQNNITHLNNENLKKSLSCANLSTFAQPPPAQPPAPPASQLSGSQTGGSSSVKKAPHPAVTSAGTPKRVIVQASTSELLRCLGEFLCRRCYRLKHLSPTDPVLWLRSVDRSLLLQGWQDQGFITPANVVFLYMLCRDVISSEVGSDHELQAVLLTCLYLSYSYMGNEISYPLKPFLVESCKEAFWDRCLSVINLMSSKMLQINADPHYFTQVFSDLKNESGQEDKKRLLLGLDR
dFosB activator: mouse delta FosB homodimer activation; purified delta FosB, TAMRA-CDK5 oligo fluorescence polarization; percent of positive-control signal above neutral wells; activation, % at 25 µM; 0.99% of 340,000 active; AID 493131;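 active = mean activation above about 17%, with every replicate also reaching it, limit read from the data, passing the limit was not always enough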
CAL PDZ FP-2: blocks peptide binding to human CAL PDZ domain | inhibition, % at 20 µM | Q9HD26 | 0.02% of 330,000 active | purified CAL PDZ, TMR-peptide fluorescence polarization, 1 h;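 active = highest replicate inhibition of at least 40%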;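 also: plate controls were DMSO neutral control wells for no effect and unlabeled competitor peptide control wells for full effect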
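Test system: purified CerCALP PDZ construct; Compound dosing: one concentration, 20 µM compound; Also added: TMR-labelled reporter peptide T*-PRC34 bound in PDZ groove; Read-out: inhibition from polarization loss; Controls: unlabelled peptide and DMSO controls; Signal: FP readout, S and P plane fluorescence; Incubation: 1 h at RT.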
Numbers without * were called inactive.

For COc1ccc(S(=O)(=O)N2CCN(C(=O)c3cc(-c4ccccc4OC)n[nH]3)CC2)cc1 the results were DYRK1A inh -12.8, Rtt109 HAT inh 6.7, CDK5 p35 inh 1.1, dFosB activator -15.2 and CAL PDZ FP-2 -4.5.
CCOc1ccccc1-c1c2cc(O)c(=O)cc-2oc2cc(O)c(O)cc12 was read as DYRK1A inh 6.1, Rtt109 HAT inh 6.0, CAL PDZ FP-1 42.5*, CDK5 p35 inh 6.9, dFosB activator 51.3* and CAL PDZ FP-2 126.3*.
For O=C1NC2(CCCCCC2)N=C1c1ccc(F)cc1 the results were DYRK1A inh 6.7, Rtt109 HAT inh -6.5, CAL PDZ FP-1 66.1*, CDK5 p35 inh 0.0, dFosB activator -1.8 and CAL PDZ FP-2 0.2.
COCCNC(=O)C(=O)NCCN1CCNCC1 was read as DYRK1A inh 2.6, Rtt109 HAT inh -14.1, CAL PDZ FP-1 87.6*, CDK5 p35 inh 0.0, dFosB activator 5.3 and CAL PDZ FP-2 0.0.
For CC1CN(CCCCOc2ccc(Cl)c3ccccc23)CC(C)O1 (stereo not given) the results were DYRK1A inh 3.8, Rtt109 HAT inh -0.1, CAL PDZ FP-1 43.4*, CDK5 p35 inh 0.7, dFosB activator 2.4 and CAL PDZ FP-2 19.7.
`O=C(C[C@H]1C/C=C\C[C@H](Cc2ccc(F)cc2)C(=O)O[C@@H](c2ccccc2)CNC1=O)N[C@@H](CO)Cc1ccccc1` gave DYRK1A inh 6.7, Rtt109 HAT inh 6.6, CAL PDZ FP-1 0.4, CDK5 p35 inh -0.5, dFosB activator -2.2 and CAL PDZ FP-2 -0.4.
For CC(C)(C)c1cc(C(c2cccnc2)N2CCN(CCO)CC2)cc(C(C)(C)C)c1O (stereo not given) the results were DYRK1A inh 2.6, Rtt109 HAT inh 91.9*, CAL PDZ FP-1 -21.1, CDK5 p35 inh 5.3, dFosB activator -4.6 and CAL PDZ FP-2 -1.2.
For O=C(Nc1ncc(Cc2ccc(C(F)(F)F)cc2)s1)c1ccc(-c2cccc([N+](=O)[O-])c2)o1 the results were DYRK1A inh 1.1, Rtt109 HAT inh -3.7, CAL PDZ FP-1 2.2, CDK5 p35 inh -0.7, dFosB activator 12.6 and CAL PDZ FP-2 -0.5.
CCC(C)(C(=O)NC1CCCCC1)N(C)C(=O)c1ccccn1 (stereo not given) was read as DYRK1A inh 3.1, Rtt109 HAT inh 4.4, CAL PDZ FP-1 53.3*, CDK5 p35 inh 2.1, dFosB activator 1.0 and CAL PDZ FP-2 -0.1.
O=C(O)C(c1ccccc1)N1C(=O)/C(=C/c2cccs2)SC1=S (stereo not given) was read as DYRK1A inh -4.9, Rtt109 HAT inh 14.1, CDK5 p35 inh 0.7, dFosB activator -13.6 and CAL PDZ FP-2 -1.9.
For O=C(C1=C(O)C(=O)N(CCN2CCOCC2)C1c1cccc([N+](=O)[O-])c1)c1cccs1 (stereo not given) the results were DYRK1A inh -0.7, Rtt109 HAT inh -14.5, CAL PDZ FP-1 -4.0, CDK5 p35 inh 0.3, dFosB activator -6.6 and CAL PDZ FP-2 -3.2.
Screening Cc1ccc(Nc2nc(NCc3ccco3)c3ccccc3n2)cc1 returned DYRK1A inh 2.2, Rtt109 HAT inh 9.7, CAL PDZ FP-1 3.1, CDK5 p35 inh -0.9, dFosB activator 57.7* and CAL PDZ FP-2 -0.8.
`CCc1c(N)nc(N)nc1Nc1ccccc1C` gave DYRK1A inh -2.5, Rtt109 HAT inh -4.4, CAL PDZ FP-1 -2.9, CDK5 p35 inh -1.9, dFosB activator -8.4 and CAL PDZ FP-2 0.1.
`Cc1cc(/C=C(\C#N)C(=O)O)c(C)n1-c1ccc(Br)cc1` gave DYRK1A inh -4.0, Rtt109 HAT inh 8.1, CAL PDZ FP-1 active, CDK5 p35 inh -0.7, dFosB activator -2.1 and CAL PDZ FP-2 -2.2.
CCc1nnc(NC(=O)CSc2nnc(CNc3cccc(Cl)c3)n2CC)s1 was read as DYRK1A inh -0.1, Rtt109 HAT inh -0.6, CAL PDZ FP-1 -3.8, CDK5 p35 inh -1.3, dFosB activator -7.0 and CAL PDZ FP-2 0.0.
For O=C(NC1CCCC1)C1CCCN(S(=O)(=O)c2ccc(-n3cnnn3)cc2)C1 (stereo not given) the results were DYRK1A inh 8.6, Rtt109 HAT inh -4.5, CAL PDZ FP-1 33.5*, CDK5 p35 inh 1.1 and dFosB activator 2.5.
Screening COc1ccc(C(=O)COC(=O)CCN2C(=O)C3C4C=CC(C5CC45)C3C2=O)cc1 (stereo not given) returned DYRK1A inh 5.1, Rtt109 HAT inh -7.0, CAL PDZ FP-1 -2.5, CDK5 p35 inh 0.5, dFosB activator -1.9 and CAL PDZ FP-2 -2.4.
`C=C(C(=O)c1ccccc1)C(NC(C)(C)C)c1ccccc1` (stereo not given) gave Rtt109 HAT inh -5.1, CAL PDZ FP-1 -1.2, CDK5 p35 inh -0.6, dFosB activator 2.2 and CAL PDZ FP-2 -1.7.
Screening CC(Sc1nnc(Nc2ccccc2F)s1)C(=O)NC1CC1 (stereo not given) returned DYRK1A inh 5.5, Rtt109 HAT inh -3.5, CAL PDZ FP-1 0.8, CDK5 p35 inh -7.5, dFosB activator -9.4 and CAL PDZ FP-2 -1.1.
For CC(C1CC1)N(Cc1ccccc1)C(=S)Nc1ccccc1Cl (stereo not given) the results were DYRK1A inh 3.6, Rtt109 HAT inh -2.1, CAL PDZ FP-1 88.0*, CDK5 p35 inh -1.4, dFosB activator 0.7 and CAL PDZ FP-2 -0.5.
`c1coc(CNc2nc(N3CCCCC3)nc3ccccc23)c1` gave DYRK1A inh 9.5, Rtt109 HAT inh 5.9, CAL PDZ FP-1 -1.3, CDK5 p35 inh 0.2, dFosB activator -7.5 and CAL PDZ FP-2 -3.4.
For COc1ccc(S(=O)(=O)NNC(=S)NCCc2ccccc2)c(OC)c1 the results were DYRK1A inh -5.3, Rtt109 HAT inh -1.2, CAL PDZ FP-1 -5.3, CDK5 p35 inh -1.7, dFosB activator -6.6 and CAL PDZ FP-2 -2.0.
For CCCCN(C(=O)c1cccc(S(=O)(=O)N(CC)c2ccccc2)c1)c1c(N)n(CCCC)c(=O)[nH]c1=O the results were DYRK1A inh -2.7, Rtt109 HAT inh 4.6, CAL PDZ FP-1 6.9, CDK5 p35 inh -0.1, dFosB activator -2.4 and CAL PDZ FP-2 -0.6.
For O=C(COC(=O)c1ccc(NS(=O)(=O)c2cccs2)cc1)Nc1nc2c(F)c(F)c(F)cc2s1 the results were DYRK1A inh 0.7, Rtt109 HAT inh -3.1, CAL PDZ FP-1 -4.6, CDK5 p35 inh -1.6, dFosB activator 36.7* and CAL PDZ FP-2 -1.6.
Screening CS(=O)(=O)Oc1ccc(Br)c2cccnc12 returned DYRK1A inh 15.0, Rtt109 HAT inh 4.3, CAL PDZ FP-1 74.3*, CDK5 p35 inh 1.5, dFosB activator -1.4 and CAL PDZ FP-2 -1.0.
`Cc1ccc(NCc2n[nH]c(=S)n2-c2ccccc2)c(C)c1` gave DYRK1A inh -0.6, Rtt109 HAT inh -5.3, CDK5 p35 inh -4.8, dFosB activator -12.3 and CAL PDZ FP-2 0.4.
CC(C)Sc1nnc(SCC(=O)NCCCN2CCCC2=O)s1 was read as DYRK1A inh 1.8, Rtt109 HAT inh -3.7, CAL PDZ FP-1 44.1*, CDK5 p35 inh -0.7, dFosB activator 0.2 and CAL PDZ FP-2 0.0.
